Active and inactive are the calls of the source. The calls are words filed in the database; no cut-off is given here.
Legend:
[1] = tested on: PC-12; assay: Neuroprotection activity in rat PC12 cells assessed as reduction in H2O2-induced cell death preincubated for 3 hrs followed by H2O2 addition and measured after 3 hrs by MTS assay; format: functional, cell-based
In short: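 PC12 cells plated at 2 × 10^5 cells mL−1 for 1 day, pretreated 3 h with compounds, then H2O2 (final 400 µM) for 3 h. Viability by MTS at 490 nm relative to untreated cells (100%); single-concentration tests at 2.5, 5, 10 µM and IC50 values; mean ± SD, n = 3.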

[2] = Cytotoxicity against […] BV2 cells assessed as cell viability at 0.625 to 40 uM after 24 hrs by MTS assay; format: cell-based; settings: read-out: Activity
In short: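 Viability of BV2 cells read by MTS under the NO-assay conditions: 3 h compound (0.625–40 µM) pretreatment followed by LPS 100 ng mL−1 for 24 h.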

[3] = Anti-neuroinflammatory activity in […] BV2 cells assessed as reduction in LPS-induced NO production preincubated for 3 hrs followed by LPS stimulation for 24 hrs by Griess assay; format: functional, cell-based; settings: BV-2
In short: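 BV2 microglia seeded 3 × 10^5 cells mL−1 for 1 day; compounds in medium added for 3 h, then LPS (final 100 ng mL−1) for a further 24 h. Supernatant mixed with Griess reagent, absorbance at 540 nm. Inhibition % from NO release of LPS-only, unstimulated and compound+LPS wells; IC50 reported; mean ± SD, n = 3.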

[4] = Antioxidant activity assessed as DPPH radical scavenging activity after 1 hr by […]; format: functional
In short: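 DPPH (0.2 mM) in ethanol mixed with sample, kept 1 h at room temperature, absorbance read at 517 nm. Scavenging % = [1−(Ac−Ab)/A0]×100, where Ab is the sample in ethanol without DPPH and A0 is the ethanol+DPPH control. EC50 reported; vitamin C used as reference antioxidant; mean ± SD, n = 3.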

[5] = Cytotoxicity against rat PC12 cells assessed as cell viability at 100 uM after 24 hrs by MTT assay; format: cell-based, PC-12; settings: read-out: Activity
In short: (§1)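 Cells kept in high-glucose DMEM with 10% FBS and 1% PS at 37 °C, 5% CO2. Plated 1 day, then compounds for 24 h; viability by MTT at 100 µM as ODtreated/ODcontrol × 100%, untreated = 100%. Mean ± SD, n = 3.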

[6] = tested on: PC-12; assay: Neuroprotection activity in rat PC12 cells assessed as reduction in 6-OHDA-induced cell damages at 2.5 uM preincubated for 3 hrs followed by H2O2 addition and measured after 24 hrs by MTT assay relative to control; format: functional, cell-based; settings: in the assay text read “6-OHDA addition” for “H2O2 addition”
In short: (§2)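 PC12 cells plated at 2 × 10^5 cells mL−1 for 1 day, pretreated 3 h with compounds at 2.5, 5 or 10 µM, then 6-OHDA (final 250 µM) added for 24 h. Viability by MTT, absorbance 570 nm; untreated cells = 100%; mean ± SD, n = 3.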

[7] = tested on: PC-12; assay: Neuroprotection activity in rat PC12 cells assessed as reduction in 6-OHDA-induced cell damages at 10 uM preincubated for 3 hrs followed by H2O2 addition and measured after 24 hrs by MTT assay relative to control; format: functional, cell-based; settings: in the assay text read “6-OHDA addition” for “H2O2 addition”; in short: as §2
[8] = Cytotoxicity against […] BV2 cells assessed as cell viability at 100 uM after 24 hrs by MTT assay; format: cell-based; settings: read-out: Activity; in short: as §1
[9] = tested on: PC-12; assay: Neuroprotection against H2O2-induced cell death in rat PC12 cells assessed as increase in cell viability at 5 uM preincubated for 3 hrs followed by H2O2 addition and measured after 3 hrs by MTS assay relative to CAPE; format: functional
In short: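 PC12 cells plated at 2 × 10^5 cells/mL for 1 day, pretreated with compound (2.5, 5, 10 µM) for 3 h, then H2O2 added (final 400 µM) for 3 h. Viability read by MTS at 490 nm, untreated cells = 100%. Mean ± SD, n = 3.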

IC50 [3] [µM] | EC50 [4] [µM] | SMILES | IC50 [1] [µM] | viability at 24 h, up to 40 µM [2] [%] | viability at 24 h, 100 µM [5] [%] | Activity [6] | Activity [7] | viability at 24 h, 100 µM [8] [%] | Activity [9] [%]
7.3 | 6.8 | CCCCCCCCCCS(=O)(=O)/C=C/c1ccc(O)c(O)c1 | 2.21 | > 90 | 59.7 | Active | Active | 34.1 | 
11 | 7.5 | O=S(=O)(/C=C/c1ccc(O)c(O)c1)CCCCCCCCCO | 7.91 | > 90 | 95.2 | Active | Active | 54.4 | 
6 | 14.6 | O=C(/C=C/c1ccc(O)c(O)c1)OCCc1ccccc1 [CAFFEIC ACID PHENETHYL ESTER] | 2 | > 90 | 85.1 |  | Active | 69.3 | 
6.9 | 11.4 | CCCCCCCCCCCS(=O)(=O)/C=C/c1ccc(O)c(O)c1 | 2.34 | > 90 | 52.1 | Active | Active | 23.2 | 
2.5 | 6.8 | O=S(=O)(/C=C/c1ccc(O)c(O)c1)CCC1CCCC1 | 1.96 | > 90 | 77.7 | Active | Active | 76.6 | 
13.3 | 22.6 | O=S(=O)(/C=C/c1ccc(O)c(O)c1)CCCCCCCCCCCO | 24.1 | > 90 | 100 | Active | Active | 50.4 | 
54.6 | 10.5 | O=S(=O)(/C=C/c1ccc(O)c(O)c1)CC1CCCO1 (centres undefined) | 27.1 | > 90 | 98 |  | inactive | 93.9 | 
6.9 | 10.8 | O=S(=O)(/C=C/c1ccc(O)c(O)c1)CC1CCCCO1 (centres undefined) | 3.34 | > 90 | 88.3 |  | Active | 78.8 | 
11.3 | 9.8 | O=S(=O)(/C=C/c1ccc(O)c(O)c1)CCC1CCCCC1 | 2 | > 90 | 94.9 | Active | Active | 62.6 | 
33.5 | 10.5 | O=S(=O)(/C=C/c1ccc(O)c(O)c1)CC1CC1 | 6.61 | > 90 | 92.9 |  | inactive | 87.8 | 
103 | 13.8 | O=S(=O)(/C=C/c1ccc(O)c(O)c1)CC1CCCN1 (centres undefined) |  | > 90 | 55.9 |  |  | 76.4 | 
7 | 7.1 | CC(C)(C)OC(=O)N1CCCC1CS(=O)(=O)/C=C/c1ccc(O)c(O)c1 (centres undefined) | 7.2 | > 90 | 52.5 |  | inactive | 68.7 | 
8.5 | 7.1 | CCCCCCCS(=O)(=O)/C=C/c1ccc(O)c(O)c1 | 1.33 | > 90 | 85.7 | Active | Active | 52.5 | 
7.4 | 7.7 | CCCCCCCCCS(=O)(=O)/C=C/c1ccc(O)c(O)c1 | 1.93 | > 90 | 70.6 | Active | Active | 66.6 | 
7.6 | 6.4 | CCCCCCCCS(=O)(=O)/C=C/c1ccc(O)c(O)c1 | 1.45 | > 90 | 73.6 | Active | Active | 63.6 | 
15.8 | 9.4 | O=S(=O)(/C=C/c1ccc(O)c(O)c1)CC1CCCC1 | 2.19 | > 90 | 85.4 | Active | Active | 72.7 | 
12.2 | 6.7 | O=S(=O)(/C=C/c1ccc(O)c(O)c1)CCCCCCCCO | 7.91 | > 90 | 87.3 | Active | Active | 49.5 | 
20.8 | 8.8 | O=S(=O)(/C=C/c1ccc(O)c(O)c1)CC1CCC1 | 4.81 | > 90 | 80.2 |  | Active | 83.8 | 
6.6 | 8.5 | CCCCCCCCCCCCS(=O)(=O)/C=C/c1ccc(O)c(O)c1 | 2.27 | > 90 | 28.2 | Active | Active | 25.2 | 
14.3 | 5.9 | O=S(=O)(/C=C/c1ccc(O)c(O)c1)CCCCCCCO | 9.91 | > 90 | 91.8 | Active | Active | 72 | 

SMILES | IC50 [3] [µM] | EC50 [4] [µM] | IC50 [1] [µM] | viability at 24 h, up to 40 µM [2] [%] | viability at 24 h, 100 µM [5] [%] | Activity [6] | Activity [7] | viability at 24 h, 100 µM [8] [%] | Activity [9] [%]
CCCCCS(=O)(=O)/C=C/c1ccc(O)c(O)c1 | 3.3 | 8.1 | 1.83 | > 90 | 57.4 | Active | Active | 70.1 | 30
O=S(=O)(/C=C/c1ccc(O)c(O)c1)CC1CCCCC1 | 6.7 | 7.5 | 1.85 | > 90 | 87 | Active | Active | 74.7 | 30
C=CCCCCCCCS(=O)(=O)/C=C/c1ccc(O)c(O)c1 | 8.3 | 6.9 | 1.9 | > 90 | 74.7 | Active | Active | 71.9 | 30
CCCCCCS(=O)(=O)/C=C/c1ccc(O)c(O)c1 | 3.8 | 7.3 | 1.3 | > 90 | 63.7 | Active | Active | 56.2 | 30
C=CCCCCCCS(=O)(=O)/C=C/c1ccc(O)c(O)c1 | 8.7 | 6.4 | 1.35 | > 90 | 66.9 | Active | Active | 73.4 | 30
O=S(=O)(/C=C/c1ccc(O)c(O)c1)CCCC1CCCCC1 | 9.2 | 7.9 | 1 | > 90 | 91.3 | Active | Active | 77.7 | 30
C=CCCCCCS(=O)(=O)/C=C/c1ccc(O)c(O)c1 | 11.2 | 7.1 | 1.62 | > 90 | 67.5 | Active | Active | 58.9 | 30

From ChEMBL document CHEMBL4346690, “Structure-activity relationship studies of (E)-3,4-dihydroxystyryl alkyl sulfones as novel neuroprotective agents based on improved antioxidant, anti-inflammatory activities and BBB permeability” (Eur J Med Chem, 2019)
